Data set [1] addresses T1, Short transient receptor potential channel 1 & 3/Stromal interaction molecule 1/Calcium release-activated calcium channel protein 1 (Homo sapiens) (UniProt Q96D31+Q13507+Q13586+P48995). The experiment in a line: Modulation of TRPC1/TRPC3/STIM1/Orai1 in HEK cells assessed as induction of store-operated calcium entry by measuring residual activity at 10 uM preincubated for 30 mins followed by tBhQ-mediated Ca2+ depletion and Ca2+ re-addition to extracellular solution measured for 600 secs by Fluo-4 AM-based fluorometric assay relative to control. In kind it is cell-based.

The nature of data set [2]: Cytotoxicity against HEK cells assessed as cell viability at 10 uM by MTT assay relative to control. In kind it is cell-based. The settings on record: human, read-out: Activity. The essentials: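 Hek cells treated 24 h with compound at 10 μM; viability determined by MTT assay.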
Data set [3] deals with T2, Stromal interaction molecule 1 & 2/Calcium release-activated calcium channel protein 1 (Mus musculus) (UniProt Q8BWG9+P70302+P83093). Briefly: Modulation of STIM1/STIM2/Orai1 in mouse BV2 cells assessed as induction of store-operated calcium entry by measuring residual activity at 10 uM preincubated for 30 mins followed by tBhQ-mediated Ca2+ depletion and Ca2+ re-addition to extracellular solution measured for 600 secs by Fluo-4 AM-based fluorometric assay relative to control. In kind it is cell-based.

In data set [4] the test system is Jurkat. Briefly: Induction of store-operated calcium entry in human Jurkat cells assessed as induction of store-operated calcium entry by measuring residual activity at 10 uM preincubated for 30 mins followed by tBhQ-mediated Ca2+ depletion and Ca2+ re-addition to extracellular solution measured for 600 secs by Fluo-4 AM-based fluorometric assay relative to control. The class given is cell-based.

Data set [5] can be described thus: Metabolic stability in CD1 mouse plasma assessed as residual compound level at 50 uM after 30 mins by LC-UV analysis. The class given is ADME, cell-free. The settings on record: read-out: Stability. The essentials: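 Compounds incubated in mouse plasma for 30 min; percentage of residual substrate determined.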
Data set [6] addresses T1, Short transient receptor potential channel 1 & 3/Stromal interaction molecule 1/Calcium release-activated calcium channel protein 1 (Homo sapiens). The experiment in a line: Modulation of TRPC1/TRPC3/STIM1/Orai1 in HEK cells assessed as induction of store-operated calcium entry by measuring residual activity at 100 uM preincubated for 30 mins followed by tBhQ-mediated Ca2+ depletion and Ca2+ re-addition to extracellular solution measured for 600 secs by Fluo-4 AM-based fluorometric assay relative to control. The class given is cell-based.

The target in data set [7] is Transient receptor potential cation channel subfamily M member 8 (Homo sapiens) (UniProt Q7Z2W7). The experiment in a line: Antagonist activity at TRPM8 (unknown origin) expressed in HEK cells assessed as inhibition of menthol -mediated calcium increase at 10 uM by fura-2-based assay. In kind it is cell-based. The essentials: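 TRPM8-overexpressing Hek cells; calcium rise evoked by menthol (100 μM), test compounds at 10 μM; peak amplitude read out; mean ± SEM of 600 cells from 30 plates on four separate experimental days.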
Transient receptor potential cation channel subfamily M member 8 (Homo sapiens), sequence (Q7Z2W7 whole entry, looked up): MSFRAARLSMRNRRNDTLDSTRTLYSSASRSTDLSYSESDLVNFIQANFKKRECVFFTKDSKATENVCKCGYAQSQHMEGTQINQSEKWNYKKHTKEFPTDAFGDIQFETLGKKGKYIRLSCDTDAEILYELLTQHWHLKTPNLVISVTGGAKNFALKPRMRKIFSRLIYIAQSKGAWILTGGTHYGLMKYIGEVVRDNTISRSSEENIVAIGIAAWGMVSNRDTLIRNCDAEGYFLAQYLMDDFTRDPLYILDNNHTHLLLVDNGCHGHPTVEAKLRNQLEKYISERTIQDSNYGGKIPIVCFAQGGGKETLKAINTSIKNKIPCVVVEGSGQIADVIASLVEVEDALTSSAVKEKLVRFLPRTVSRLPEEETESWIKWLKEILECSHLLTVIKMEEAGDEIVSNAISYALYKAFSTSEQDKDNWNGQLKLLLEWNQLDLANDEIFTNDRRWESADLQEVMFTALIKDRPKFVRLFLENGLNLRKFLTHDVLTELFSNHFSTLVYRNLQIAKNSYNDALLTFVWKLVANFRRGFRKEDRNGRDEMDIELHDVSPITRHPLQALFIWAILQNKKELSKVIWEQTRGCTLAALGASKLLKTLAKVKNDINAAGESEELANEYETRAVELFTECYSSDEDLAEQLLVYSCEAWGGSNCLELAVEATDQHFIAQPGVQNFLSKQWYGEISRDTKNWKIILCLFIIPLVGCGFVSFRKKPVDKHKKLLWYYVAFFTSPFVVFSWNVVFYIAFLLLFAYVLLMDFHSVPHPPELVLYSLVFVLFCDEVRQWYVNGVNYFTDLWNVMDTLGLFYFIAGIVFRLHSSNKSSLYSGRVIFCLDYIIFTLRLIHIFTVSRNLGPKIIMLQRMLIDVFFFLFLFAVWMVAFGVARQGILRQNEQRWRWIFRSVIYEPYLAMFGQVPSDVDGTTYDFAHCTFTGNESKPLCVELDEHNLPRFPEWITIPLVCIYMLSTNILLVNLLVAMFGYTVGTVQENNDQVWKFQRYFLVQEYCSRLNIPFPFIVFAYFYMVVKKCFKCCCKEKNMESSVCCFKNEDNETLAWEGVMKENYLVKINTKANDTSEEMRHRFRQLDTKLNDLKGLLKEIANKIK

Data set [8] is described as follows: Induction of store-operated calcium entry in human Jurkat cells assessed as induction of store-operated calcium entry by measuring residual activity preincubated for 30 mins followed by tBhQ-mediated Ca2+ depletion and Ca2+ re-addition to extracellular solution measured for 600 secs by Fluo-4 AM-based fluorometric assay relative to control. In kind it is cell-based.

Data set [9] addresses Transient receptor potential cation channel subfamily V member 1 (Homo sapiens) (UniProt Q8NER1). Briefly: Antagonist activity at TRPV1 (unknown origin) expressed in HEK cells assessed as inhibition of capsaicin-induced calcium increase at 10 uM by fura-2-based assay. The class given is cell-based. Summed up: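 TRPV1-overexpressing Hek cells; calcium rise evoked by capsaicin (100 nM), test compounds at 10 μM; peak amplitude read out; mean ± SEM of 600 cells from 30 plates on four separate experimental days.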

For data set [10], the target named is T2, Stromal interaction molecule 1 & 2/Calcium release-activated calcium channel protein 1 (Mus musculus). Briefly: Modulation of STIM1/STIM2/Orai1 in mouse BV2 cells assessed as induction of store-operated calcium entry by measuring residual activity at 100 uM preincubated for 30 mins followed by tBhQ-mediated Ca2+ depletion and Ca2+ re-addition to extracellular solution measured for 600 secs by Fluo-4 AM-based fluorometric assay relative to control. The class given is cell-based.

Data set [11] has as its system Jurkat. Briefly: Induction of store-operated calcium entry in human Jurkat cells assessed as induction of store-operated calcium entry by measuring residual activity at 100 uM preincubated for 30 mins followed by tBhQ-mediated Ca2+ depletion and Ca2+ re-addition to extracellular solution measured for 600 secs by Fluo-4 AM-based fluorometric assay relative to control. The class given is cell-based.

Data set [12] deals with Short transient receptor potential channel 1 & 3/Stromal interaction molecule 1/Calcium release-activated calcium channel protein 1 (Homo sapiens, UniProt P48995+Q13507+Q13586+Q96D31). The experiment in a line: Modulation of TRPC1/TRPC3/STIM1/Orai1 in HEK cells assessed as induction of store-operated calcium entry by measuring residual activity preincubated for 30 mins followed by tBhQ-mediated Ca2+ depletion and Ca2+ re-addition to extracellular solution measured for 600 secs by Fluo-4 AM-based fluorometric assay relative to control. The class given is cell-based.

Calls of active or inactive are those of the source. The rule behind the calls is not given here.

Consider 41 molecules from ChEMBL document CHEMBL4152384, “Pyrtriazoles, a Novel Class of Store-Operated Calcium Entry Modulators: Discovery, Biological Profiling, and in Vivo Proof-of-Concept Efficacy in Acute Pancreatitis” (J Med Chem, 2018).

In general, IC50 refers to the concentration at which inhibition is half-maximal.

T1 sequence (P48995 whole entry partner): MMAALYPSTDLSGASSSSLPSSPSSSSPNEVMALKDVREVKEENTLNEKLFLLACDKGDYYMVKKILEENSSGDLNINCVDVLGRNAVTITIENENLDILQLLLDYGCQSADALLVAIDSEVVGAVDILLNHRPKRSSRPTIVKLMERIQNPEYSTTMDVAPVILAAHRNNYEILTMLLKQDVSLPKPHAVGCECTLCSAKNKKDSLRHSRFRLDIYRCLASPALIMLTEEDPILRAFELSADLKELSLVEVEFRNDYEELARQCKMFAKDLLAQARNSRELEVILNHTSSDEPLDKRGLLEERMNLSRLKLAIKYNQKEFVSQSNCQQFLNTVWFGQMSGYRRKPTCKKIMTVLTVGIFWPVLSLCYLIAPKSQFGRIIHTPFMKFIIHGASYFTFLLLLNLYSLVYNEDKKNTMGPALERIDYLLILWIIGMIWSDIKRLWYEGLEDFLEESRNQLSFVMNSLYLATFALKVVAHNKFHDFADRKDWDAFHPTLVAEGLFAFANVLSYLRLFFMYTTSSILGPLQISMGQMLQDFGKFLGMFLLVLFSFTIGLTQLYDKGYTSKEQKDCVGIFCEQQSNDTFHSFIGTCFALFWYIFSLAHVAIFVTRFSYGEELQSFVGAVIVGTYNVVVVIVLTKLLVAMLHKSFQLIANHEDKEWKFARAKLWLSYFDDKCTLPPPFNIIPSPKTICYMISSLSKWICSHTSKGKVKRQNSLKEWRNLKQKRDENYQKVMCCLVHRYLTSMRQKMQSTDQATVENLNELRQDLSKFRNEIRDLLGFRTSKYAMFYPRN
T1 sequence (Q13507 whole entry partner): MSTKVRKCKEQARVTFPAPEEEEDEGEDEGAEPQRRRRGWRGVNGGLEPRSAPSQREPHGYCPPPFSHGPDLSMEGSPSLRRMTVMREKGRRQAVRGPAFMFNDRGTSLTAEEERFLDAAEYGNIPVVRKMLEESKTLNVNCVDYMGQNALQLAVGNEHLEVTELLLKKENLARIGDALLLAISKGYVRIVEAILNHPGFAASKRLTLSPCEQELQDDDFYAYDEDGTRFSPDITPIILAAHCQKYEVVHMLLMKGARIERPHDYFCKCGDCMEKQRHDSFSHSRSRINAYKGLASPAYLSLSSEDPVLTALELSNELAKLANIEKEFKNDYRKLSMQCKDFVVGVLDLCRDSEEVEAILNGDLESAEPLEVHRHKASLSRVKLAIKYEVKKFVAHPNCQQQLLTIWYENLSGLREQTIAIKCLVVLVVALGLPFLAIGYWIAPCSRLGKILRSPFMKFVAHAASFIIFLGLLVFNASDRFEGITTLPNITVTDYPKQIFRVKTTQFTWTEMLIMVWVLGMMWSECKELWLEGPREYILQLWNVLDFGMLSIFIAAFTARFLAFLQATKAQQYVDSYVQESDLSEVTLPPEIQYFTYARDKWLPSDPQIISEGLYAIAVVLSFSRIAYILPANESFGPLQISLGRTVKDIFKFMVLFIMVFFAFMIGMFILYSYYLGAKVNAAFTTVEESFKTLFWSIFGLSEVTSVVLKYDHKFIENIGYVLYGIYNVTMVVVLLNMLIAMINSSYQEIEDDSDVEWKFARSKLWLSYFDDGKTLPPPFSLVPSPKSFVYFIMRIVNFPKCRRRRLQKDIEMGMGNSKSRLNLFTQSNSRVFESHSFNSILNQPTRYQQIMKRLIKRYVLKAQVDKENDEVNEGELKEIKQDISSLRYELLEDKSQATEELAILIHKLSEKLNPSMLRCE
T1 sequence (Q13586 23-685 partner limits assumed): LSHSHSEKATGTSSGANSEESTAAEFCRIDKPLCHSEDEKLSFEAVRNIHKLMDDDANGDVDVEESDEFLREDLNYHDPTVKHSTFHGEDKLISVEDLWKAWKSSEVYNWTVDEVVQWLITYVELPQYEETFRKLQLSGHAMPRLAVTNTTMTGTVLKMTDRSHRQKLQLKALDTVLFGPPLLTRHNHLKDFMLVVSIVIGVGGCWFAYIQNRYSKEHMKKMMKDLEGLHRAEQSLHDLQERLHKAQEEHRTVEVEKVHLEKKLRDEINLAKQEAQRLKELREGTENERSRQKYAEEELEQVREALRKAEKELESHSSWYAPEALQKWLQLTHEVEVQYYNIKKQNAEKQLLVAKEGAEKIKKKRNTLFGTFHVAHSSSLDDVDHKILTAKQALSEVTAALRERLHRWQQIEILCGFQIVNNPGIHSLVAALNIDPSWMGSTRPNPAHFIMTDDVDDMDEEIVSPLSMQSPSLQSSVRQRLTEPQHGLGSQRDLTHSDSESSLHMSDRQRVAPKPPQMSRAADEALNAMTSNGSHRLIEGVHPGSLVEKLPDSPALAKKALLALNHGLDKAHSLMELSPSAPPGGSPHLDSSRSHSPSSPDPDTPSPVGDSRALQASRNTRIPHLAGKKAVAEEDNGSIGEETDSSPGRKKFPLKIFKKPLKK
T1 sequence (Q96D31 whole entry): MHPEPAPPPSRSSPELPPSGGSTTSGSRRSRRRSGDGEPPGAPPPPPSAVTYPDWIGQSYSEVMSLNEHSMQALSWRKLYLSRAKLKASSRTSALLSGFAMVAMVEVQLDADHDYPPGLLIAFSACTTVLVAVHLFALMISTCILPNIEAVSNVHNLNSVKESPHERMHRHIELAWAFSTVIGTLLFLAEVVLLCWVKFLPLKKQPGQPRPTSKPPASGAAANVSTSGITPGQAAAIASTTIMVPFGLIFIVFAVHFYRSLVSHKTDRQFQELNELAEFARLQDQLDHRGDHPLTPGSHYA
Transient receptor potential cation channel subfamily V member 1 (Homo sapiens), sequence (Q8NER1 whole entry): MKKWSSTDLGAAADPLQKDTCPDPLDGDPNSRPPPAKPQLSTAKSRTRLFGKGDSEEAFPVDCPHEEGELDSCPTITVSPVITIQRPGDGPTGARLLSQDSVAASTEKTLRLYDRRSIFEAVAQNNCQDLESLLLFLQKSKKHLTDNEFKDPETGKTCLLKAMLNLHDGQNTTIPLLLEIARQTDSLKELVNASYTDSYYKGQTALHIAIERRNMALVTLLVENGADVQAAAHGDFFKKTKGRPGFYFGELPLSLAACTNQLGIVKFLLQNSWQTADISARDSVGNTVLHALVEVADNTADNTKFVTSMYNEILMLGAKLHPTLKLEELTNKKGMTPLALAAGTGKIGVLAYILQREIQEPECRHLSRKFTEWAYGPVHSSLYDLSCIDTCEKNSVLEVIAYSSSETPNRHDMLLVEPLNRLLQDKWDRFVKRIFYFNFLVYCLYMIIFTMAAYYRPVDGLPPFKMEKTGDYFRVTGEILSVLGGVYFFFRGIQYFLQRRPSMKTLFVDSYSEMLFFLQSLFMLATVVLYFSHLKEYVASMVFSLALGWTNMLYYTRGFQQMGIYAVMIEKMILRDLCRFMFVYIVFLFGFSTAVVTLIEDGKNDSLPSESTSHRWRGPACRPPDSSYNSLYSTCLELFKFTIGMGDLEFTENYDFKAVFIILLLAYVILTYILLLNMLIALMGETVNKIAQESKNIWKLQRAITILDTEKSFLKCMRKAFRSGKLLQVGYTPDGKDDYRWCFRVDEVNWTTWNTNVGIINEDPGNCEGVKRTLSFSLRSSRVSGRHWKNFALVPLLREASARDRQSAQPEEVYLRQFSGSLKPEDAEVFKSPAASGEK

`CCOC(=O)c1cnn(-c2ccc(-n3cc(-c4cccc(C(=O)NO)c4)nn3)cc2)c1C(F)(F)F`: the Activity in [1] turned out to be 6.4%. Also, in [2], the viability at 10 µM stood at 67.5%.

For the molecule `CCOC(=O)c1cnn(-c2ccc(-c3cn(-c4cccc(C(C)=O)c4)nn3)cc2)c1C(F)(F)F`, the Activity in data set [1] is > 90%. Still for that read-out and setting: as for `CC(C)=CCC/C(C)=C/COC(=O)c1cnn(-c2ccc(-n3cc(-c4cccc(C(=O)O)c4)nn3)cc2)c1C(F)(F)F`, the figure is > 90%. `CCOC(=O)c1cnn(-c2ccc(-c3cn(-c4ccncc4F)nn3)cc2)c1C(F)(F)F`: the figures for the Activity (in [3]; in [1]; in the data set with Jurkat [4]) were 62.3%, 81.4% and 67.1%, respectively.

As for `CCOC(=O)c1cnn(-c2ccc(-n3cc(-c4ccc(O)c(OC)c4)nn3)cc2)c1C(F)(F)F`, the Activity in [3] amounted to 65%; in data set [1] it was 43.2%; in the data set with Jurkat [4], 21.6%. For `CCOC(=O)c1cnn(-c2ccc(-n3cc(-c4ccc(C(=O)O)cc4)nn3)cc2)c1C(F)(F)F`, in that order: 59.9%, 52.1% and 67.7%. Regarding `CCOC(=O)c1cnn(-c2ccc(-n3nncc3-c3cccc(C(=O)O)c3)cc2)c1C(F)(F)F`, the Activity in [1] was > 90%. The same measure, in the same setting: the value for `O=C(O)c1cccc(-c2cn(-c3ccc(-n4ncc(C(=O)OCc5ccncc5)c4C(F)(F)F)cc3)nn2)c1` was > 90%. On to `CCOC(=O)c1cnn(-c2ccc(-c3cn(-c4cccc(N)c4)nn3)cc2)c1C(F)(F)F`, for which the Activity in [3] was found to be 61.3%; in [1], 73.2%; in the data set on Jurkat [4], 85.4%. In the case of `CCOC(=O)c1cnn(-c2ccc(-n3cc(-c4cccc(C(=O)OC)c4)nn3)cc2)c1C(F)(F)F`, the Activity in [1] was > 90%. For the molecule `CCOC(=O)c1cnn(-c2ccc(-c3cn(-c4cccc(C(=O)O)c4)nn3)cc2)c1C(F)(F)F`, the results for the Activity (in data set [3]; in [1]; in the data set with Jurkat [4]) were 56.7%, 30% and 36.3%, respectively. For the molecule `CCOC(=O)c1cnn(-c2ccc(-n3cc(-c4cccc(S(N)(=O)=O)c4)nn3)cc2)c1C(F)(F)F`, the Activity in data set [1] was found to be 83.6%. Same read-out and setting: as for `CCOC(=O)c1cnn(-c2ccc(-c3cn(-c4cccc(CO)c4)nn3)cc2)c1C(F)(F)F`, the figure is > 90%. On the same count and under the same terms, the value for `CC(C)CCOC(=O)c1cnn(-c2ccc(-n3cc(-c4cccc(C(=O)O)c4)nn3)cc2)c1C(F)(F)F` was > 90%. Turning to `O=C(O)c1cccc(-c2cn(-c3ccc(-n4ncc(C(=O)OCc5ccccc5)c4C(F)(F)F)cc3)nn2)c1`, the Activity in data set [1] was 10.5%. Moreover, in [2], the viability at 10 µM was 82.2%. Take `CCOC(=O)c1cnn(-c2ccc(-n3cc(-c4cccc(C(N)=O)c4)nn3)cc2)c1C(F)(F)F`: the Activity in data set [1] turned out to be 72.1%.

With `COC(=O)c1cnn(-c2ccc(-n3cc(-c4cccc(C(=O)O)c4)nn3)cc2)c1C(F)(F)F`, the Activity in data set [1] was found to be 7.9%. The viability at 10 µM in data set [2] was determined as 69.2%. Moreover, the remaining at 0.5 h, 50 µM in data set [5] is 6.5%. Consider `CCOC(=O)c1cnn(-c2ccc(NC(=O)C(Cl)=C(Cl)Cl)cc2)c1C(F)(F)F`, for which the Activity worked out at 40.7% in data set [3], 8.9% in data set [1] and 6.1% in the data set on Jurkat [4]. Also, the residual activity (in data set [6]; in [10]; in the data set with Jurkat [11]) was < 100% throughout. Also, the inhibition result in [7] and in [9] was “inactive” each time. The viability at 10 µM in data set [2] was found to be 28.6%. Also, the IC50 in data set [8] was 300 nM. Moreover, the remaining at 0.5 h, 50 µM in [5] turned out to be 20.4%. For the molecule `O=C(O)c1cccc(-c2cn(-c3ccc(-n4ncc(C(=O)OCCN5CCOCC5)c4C(F)(F)F)cc3)nn2)c1`, in [1], the Activity is > 90%. `CC(C)NC(=O)c1cnn(-c2ccc(-n3cc(-c4cccc(C(=O)O)c4)nn3)cc2)c1C(F)(F)F`: the Activity in data set [1] was > 90%. For `CCOC(=O)c1cnn(-c2ccc(-n3cc(-c4cccc(N)c4)nn3)cc2)c1C(F)(F)F`, the Activity in data set [3] worked out at 65.3%; in data set [1], 81.7%; with Jurkat [4], 89.3%. The matching figures for `O=C(O)c1cccc(-c2cn(-c3ccc(-n4nc(C(F)(F)F)cc4C(F)(F)F)cc3)nn2)c1`: 61.3%, 53% and 61.7%.

Turning to `CCOC(=O)c1cnn(-c2ccc(-c3cn(CCCC(=O)O)nn3)cc2)c1C(F)(F)F`, the values for the Activity (in [3]; in [1]; with Jurkat [4]) were 69.9%, 95.5% and 80.9%, respectively. In the case of `CCOC(=O)c1cnn(-c2ccc(-c3cn(-c4ccc(C(=O)O)cc4)nn3)cc2)c1C(F)(F)F`, the Activity in [3] is 69.5%; in data set [1] it was 69.3%; with Jurkat [4], 60.3%. As for `CCOC(=O)c1cnn(-c2ccc(NC(=O)c3cccc(C(=O)O)c3)cc2)c1C(F)(F)F`, the Activity in data set [1] turned out to be 63.5%. In addition, the viability at 10 µM in data set [2] turned out to be 65.9%. For `O=C(O)c1cccc(-n2cc(-c3ccc(-n4nc(C(F)(F)F)cc4C(F)(F)F)cc3)nn2)c1`, in data set [3], the Activity was 80.2%. Take `O=C(O)c1cccc(-c2cn(-c3ccc(-n4ncc(C(=O)O)c4C(F)(F)F)cc3)nn2)c1`: in data set [1], the Activity is > 90%. As to `FC(F)(F)c1cc(C(F)(F)F)n(-c2ccc(-c3cn(-c4ccc(Oc5ccccc5)cc4)nn3)cc2)n1`, in data set [3], the Activity turned out to be 90.2%. Still for that read-out and setting: the value for `FC(F)(F)c1cc(C(F)(F)F)n(-c2ccc(-n3cc(-c4ccccc4)nn3)cc2)n1` was 99.2%.

`CCOC(=O)c1cnn(-c2ccc(C(=O)Nc3cccc(C(=O)O)c3)cc2)c1C(F)(F)F`: the Activity in [1] is > 90%.

For the molecule `Oc1cccc(-n2cc(-c3ccc(-n4nc(C(F)(F)F)cc4C(F)(F)F)cc3)nn2)c1`, in [3], the Activity was 105%. The same measure, in the same setting: as for `CC(=O)Nc1ccc(-c2cn(-c3ccc(-n4nc(C(F)(F)F)cc4C(F)(F)F)cc3)nn2)cc1`, the figure is 98.5%. The same measure, in the same setting: as for `CCOC(=O)c1cnn(-c2ccc(-n3cc(-c4cccc(O)c4)nn3)cc2)c1C(F)(F)F`, the figure is 96.5%. For the molecule `NC(=O)c1cnn(-c2ccc(-n3cc(-c4cccc(C(=O)O)c4)nn3)cc2)c1C(F)(F)F`, the Activity in data set [1] was > 90%. In the case of `FC(F)(F)c1cc(C(F)(F)F)n(-c2ccc(-c3cn(-c4ccccn4)nn3)cc2)n1`, the Activity in data set [3] came out at 88.8%. With `O=C(Nc1ccc(-n2nc(C(F)(F)F)cc2C(F)(F)F)cc1)c1ccncc1F`, the inhibition entry in data set [7] and in data set [9] was “Active” in each case. Besides, in data set [1], the Activity worked out at 10.3%. Besides, the viability at 10 µM in [2] was determined as 70.3%. Further, in data set [12], the IC50 amounted to 300 nM. With `COc1ccc(-c2cn(-c3ccc(-n4nc(C(F)(F)F)cc4C(F)(F)F)cc3)nn2)cc1OC`, the Activity in [3] was found to be 109%. Consider `O=C(O)c1cccc(-c2cn(-c3ccc(-n4ncc(CO)c4C(F)(F)F)cc3)nn2)c1`, for which the Activity in data set [1] is > 90%. As to `CCOC(=O)c1cnn(-c2ccc(-n3cc(-c4ccncc4)nn3)cc2)c1C(F)(F)F`, the Activity in data set [3] amounted to 68.1%. Consider `CCOC(=O)c1cnn(-c2ccc(-n3cc(-c4ccccc4NC(C)=O)nn3)cc2)c1C(F)(F)F`, for which the Activity in data set [3] came to 72%. As for `CCOC(=O)c1cnn(-c2ccc(-n3cc(-c4cccc(C(=O)NS(C)(=O)=O)c4)nn3)cc2)c1C(F)(F)F`, in data set [1], the Activity was > 90%.
